This note sets out measurements from ChEMBL document CHEMBL1123947, “Design, structure-activity, and molecular modeling studies of potent renin inhibitory peptides having N-terminal Nin-For-Trp (Ftr): angiotensinogen congeners modified by P1-P1' Phe-Phe, Sta, Leu psi[CH(OH)CH2]Val or leu psi[CH2NH]Val substitutions” (J Med Chem, 1988).

Assay [1] has as its target T1, Renin (Homo sapiens, UniProt P00797).
T1 sequence (P00797 whole entry): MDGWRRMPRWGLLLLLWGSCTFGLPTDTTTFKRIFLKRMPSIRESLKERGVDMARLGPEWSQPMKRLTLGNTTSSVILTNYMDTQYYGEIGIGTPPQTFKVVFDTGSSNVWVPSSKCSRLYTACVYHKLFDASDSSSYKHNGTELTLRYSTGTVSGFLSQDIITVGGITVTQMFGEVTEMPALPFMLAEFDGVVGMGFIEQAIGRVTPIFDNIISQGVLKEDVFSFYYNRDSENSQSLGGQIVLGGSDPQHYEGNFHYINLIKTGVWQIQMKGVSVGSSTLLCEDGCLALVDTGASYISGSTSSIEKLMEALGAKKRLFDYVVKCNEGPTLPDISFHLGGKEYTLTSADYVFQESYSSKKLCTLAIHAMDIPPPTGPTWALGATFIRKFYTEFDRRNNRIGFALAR
As to the kind of experiment: In vitro inhibitory activity against human plasma renin. In kind it is cell-free. The essentials: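 Reconstituted lyophilized human plasma with 0.1% EDTA, plus PMSF and maleate buffer (pH 6.0). Inhibitor added in 1.0% Tween 80/water vehicle. Angiotensin I generated for 90 min at 37 °C and measured by RIA.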

The target in assay [2] is Renin (Sus scrofa). As to the kind of experiment: In vitro inhibitory activity towards porcine kidney renin.

Numbered stars: 1 amine (or outer) side, 2 acyl side, 3 side chain; on linkers, the order of the positions; unused ones are H or OH. Square brackets hold non-standard residues; d marks the D form. Peptide text beside a SMILES is read from it. * marks the point of attachment. ξ: configuration not given here. Sta(3ξ) = CC(C)C[C@H](N[*:1])C(O)CC(=O)[*:2]; X4 = CC(C)C[C@H](N*)C(O)C[C@H](C(N)=O)C(C)C; X5 = CC(C)C[C@@H](CN[C@H](C(N)=O)C(C)C)N*; X1 = CC(C)CC(N[*:1])C(O)CC(=O)[*:2]; X3 = CC(C)CC(N[*:1])C(O)C(=O)[*:2]; Ile(3ξ) = CCC(C)[C@H](N)C(=O)O; X2 = CC(C)CC(N*)C(O)CC(N)=O; Cbz = O=C(OCc1ccccc1)*; Boc = CC(C)(C)OC(=O)*; For = O=C*

Broadly, the IC50 is the concentration that inhibits the measured activity by half. Read a low IC50 as higher potency.

`CC(=O)N[C@H](Cc1c[nH]cn1)C(=O)N1CCC[C@H]1C(=O)N[C@@H](Cc1ccccc1)C(=O)N[C@@H](Cc1ccccc1)C(=O)N[C@H](C(=O)N[C@@H](Cc1cn(C=O)c2ccccc12)C(N)=O)C(C)C` showed an IC50 in assay [1] of around 100000 nM.

`CC[C@H](C)[C@H](NC(=O)CC(O)[C@H](CC(C)C)NC(=O)[C@H](Cc1c[nH]cn1)NC(=O)[C@H](Cc1ccccc1)NC(=O)[C@@H]1CCCN1C(=O)[C@@H](Cc1cn(C=O)c2ccccc12)NC(C)=O)C(N)=O` (some centres undefined): in assay [1], the IC50 was 14 nM.

As to `CC(=O)N[C@@H](Cc1cn(C=O)c2ccccc12)C(=O)N1CCC[C@H]1C(=O)N[C@@H](Cc1ccccc1)C(=O)N[C@@H](Cc1c[nH]cn1)C(=O)N[C@@H](CC(C)C)C(O)C[C@H](C(N)=O)C(C)C` (some centres undefined) (Ac-W(For)PFH-X4), the IC50 in assay [1] was determined as 0.31 nM.

As for `CC[C@H](C)[C@H](NC(=O)CC(O)[C@H](CC(C)C)NC(=O)[C@H](Cc1c[nH]cn1)NC(=O)[C@H](Cc1ccccc1)NC(=O)[C@@H]1CCCN1C(=O)[C@H](Cc1c[nH]c2ccccc12)NC(C)=O)C(N)=O` (some centres undefined) (Ac-WPFH[Sta(3ξ)]I-NH2), 1.6 nM corresponded to half-maximal inhibition in assay [1] (IC50).

In assay [1], `CC[C@H](C)[C@H](NC(=O)C(O)C(CC(C)C)NC(=O)[C@H](Cc1c[nH]cn1)NC(=O)[C@H](Cc1ccccc1)NC(=O)[C@@H]1CCCN1C(=O)[C@H](CCCN=C(N)N)NC(=O)[C@H](CCCN=C(N)N)NC(=O)OCc1ccccc1)C(=O)N[C@@H](Cc1c[nH]cn1)C(=O)N[C@@H](CCCCNC(=O)OC(C)(C)C)C(=O)OC` (some centres undefined) (Cbz-RRPFH[X3]IHK(Boc)-OMe) yielded an IC50 of 1 nM.

`CC(C)CC(NC(=O)[C@H](Cc1c[nH]cn1)NC(=O)[C@H](Cc1ccccc1)NC(=O)[C@@H]1CCCN1)C(O)CC(=O)N[C@@H](CC(C)C)C(=O)N[C@@H](Cc1ccccc1)C(N)=O` (some centres undefined) (H-PFH[X1]LF-NH2): the IC50 in assay [2] worked out at 0.2 µM.

For `CCC(C)[C@H](NC(=O)CC(O)C(CC(C)C)NC(=O)[C@H](Cc1c[nH]cn1)NC(=O)[C@H](Cc1ccccc1)NC(=O)[C@@H]1CCCN1C=O)C(N)=O` (some centres undefined) (For-PFH[X1][Ile(3ξ)]-NH2), 31 nM corresponded to half-maximal inhibition in assay [1] (IC50).

`CC(=O)N[C@@H](Cc1cn(C=O)c2ccccc12)C(=O)N1CCC[C@H]1C(=O)N[C@@H](Cc1ccccc1)C(=O)N[C@@H](Cc1cnc[nH]1)C(=O)N[C@@H](Cc1ccccc1)C(=O)N[C@@H](Cc1ccccc1)C(=O)N[C@H](C(N)=O)C(C)C` (Ac-W(For)PFHFFV-NH2): in assay [1], half-maximal inhibition (IC50) required 2100 nM.

Turning to `CC[C@H](C)[C@H](NC(=O)CC(O)[C@H](CC(C)C)NC(=O)[C@H](Cc1cnc[nH]1)NC(=O)[C@H](Cc1ccccc1)NC(=O)[C@@H]1CCCN1C(=O)[C@H](Cc1cn(C=O)c2ccccc12)NC(C)=O)C(N)=O` (some centres undefined), in assay [1], the IC50 was 0.1 nM.

`CC(C)CC(NC(=O)[C@@H](N)Cc1cnc[nH]1)C(O)CC(=O)N[C@@H](CC(C)C)C(=O)N[C@@H](Cc1ccccc1)C(N)=O` (some centres undefined) had an IC50 in assay [2] of 370 µM.

`CC(=O)N[C@@H](Cc1cn(C=O)c2ccccc12)C(=O)N1CCC[C@H]1C(=O)N[C@@H](Cc1ccccc1)C(=O)N[C@@H](Cc1cnc[nH]1)C(=O)N[C@@H](Cc1ccccc1)C(=O)N[C@@H](Cc1ccccc1)C(=O)N[C@H](C(=O)N[C@@H](Cc1cn(C=O)c2ccccc12)C(N)=O)C(C)C` gave an IC50 in assay [1] of 500 nM.

For `CC(=O)N[C@@H](Cc1cn(C=O)c2ccccc12)C(=O)N1CCC[C@H]1C(=O)N[C@@H](Cc1ccccc1)C(=O)N[C@@H](Cc1cnc[nH]1)C(=O)NC(CC(C)C)C(O)CC(=O)N[C@H](C(=O)N[C@@H](Cc1cn(C=O)c2ccccc12)C(N)=O)C(C)C` (some centres undefined) (Ac-W(For)PFH[X1]VW(For)-NH2), in assay [1], the IC50 is 0.38 nM.

Consider `CC(=O)N[C@@H](Cc1cnc[nH]1)C(=O)N1CCC[C@H]1C(=O)N[C@@H](Cc1ccccc1)C(=O)N[C@@H](Cc1cnc[nH]1)C(=O)N[C@@H](Cc1ccccc1)C(=O)N[C@@H](Cc1ccccc1)C(=O)N[C@H](C(=O)N[C@@H](Cc1cn(C=O)c2ccccc12)C(N)=O)C(C)C` (Ac-HPFHFFVW(For)-NH2), for which the IC50 in assay [1] was 8300 nM.

As for `CC(=O)N[C@@H](Cc1cn(C=O)c2ccccc12)C(=O)N1CCC[C@H]1C(=O)N[C@@H](Cc1ccccc1)C(=O)N[C@@H](Cc1c[nH]cn1)C(=O)NC(CC(C)C)C(O)CC(=O)N[C@H](C(N)=O)C(C)C` (some centres undefined) (Ac-W(For)PFH[X1]V-NH2), in assay [1], the half-maximal inhibitory concentration (IC50) stood at 0.53 nM.

Turning to `CC(=O)N[C@H](Cc1c[nH]c2ccccc12)C(=O)N1CCC[C@H]1C(=O)N[C@@H](Cc1ccccc1)C(=O)N[C@@H](Cc1c[nH]cn1)C(=O)N[C@@H](Cc1ccccc1)C(=O)N[C@@H](Cc1ccccc1)C(=O)N[C@H](C(=O)N[C@@H](Cc1cn(C=O)c2ccccc12)C(N)=O)C(C)C`, in assay [1], the IC50 came out at 5000 nM.

`CC(=O)N[C@@H](Cc1c[nH]cn1)C(=O)N[C@@H](Cc1ccccc1)C(=O)N[C@@H](Cc1cn(C=O)c2ccccc12)C(=O)N[C@@H](Cc1ccccc1)C(=O)N[C@@H](Cc1ccccc1)C(=O)N[C@H](C(=O)N[C@@H](Cc1cn(C=O)c2ccccc12)C(N)=O)C(C)C` (Ac-HFW(For)FFVW(For)-NH2): the IC50 in assay [1] was above 100000 nM.

In assay [1], `CC(=O)N[C@@H](Cc1cn(C=O)c2ccccc12)C(=O)N1CCC[C@H]1C(=O)N[C@@H](Cc1ccccc1)C(=O)N[C@@H](Cc1cnc[nH]1)C(=O)NC(CC(C)C)C(O)CC(N)=O` (some centres undefined) (Ac-W(For)PFH-X2) returned an IC50 of 3.8 nM.

With `CC[C@H](C)[C@H](NC(=O)[C@@H](NC[C@H](CC(C)C)NC(=O)[C@H](Cc1c[nH]cn1)NC(=O)[C@H](Cc1ccccc1)NC(=O)[C@@H]1CCCN1C(=O)[C@H](Cc1c[nH]cn1)NC(=O)[C@@H]1CCCN1)C(C)C)C(=O)N[C@@H](Cc1c[nH]cn1)C(=O)N[C@@H](CCCCN)C(=O)O`, 10 nM corresponded to half-maximal inhibition in assay [1] (IC50).

For `CC[C@H](C)[C@H](NC(=O)[C@@H](C[C@H](O)[C@H](CC(C)C)NC(=O)[C@H](Cc1c[nH]cn1)N(C)C(=O)[C@H](Cc1ccccc1)NC(=O)[C@@H]1CCCN1C(=O)OC(C)(C)C)C(C)C)C(=O)NCc1ccccn1`, the IC50 in assay [1] amounted to 0.11 nM.

In the case of `CC(=O)N[C@@H](Cc1cn(C=O)c2ccccc12)C(=O)NCC(=O)N[C@@H](Cc1ccccc1)C(=O)N[C@@H](Cc1cnc[nH]1)C(=O)N[C@@H](Cc1ccccc1)C(=O)N[C@@H](Cc1ccccc1)C(=O)N[C@H](C(=O)N[C@@H](Cc1cn(C=O)c2ccccc12)C(N)=O)C(C)C` (Ac-W(For)GFHFFVW(For)-NH2), the IC50 in assay [1] is above 100000 nM.

As for `CC(=O)N[C@@H](Cc1cn(C=O)c2ccccc12)C(=O)N1CCC[C@H]1C(=O)N[C@@H](Cc1ccccc1)C(=O)N[C@@H](Cc1c[nH]cn1)C(=O)N[C@H](CN[C@H](C(N)=O)C(C)C)CC(C)C` (Ac-W(For)PFH-X5), in assay [1], 21 nM corresponded to half-maximal inhibition (IC50).

Consider `CC[C@H](C)[C@H](NC(=O)CC(O)[C@H](CC(C)C)NC(=O)[C@H](Cc1cnc[nH]1)NC(=O)[C@H](Cc1ccccc1)NC(=O)[C@@H]1CCCN1C(=O)[C@H](Cc1cnc[nH]1)NC(C)=O)C(N)=O` (some centres undefined) (Ac-HPFH[Sta(3ξ)]I-NH2), for which the IC50 in assay [1] amounted to 6.8 nM.

Consider `CC(=O)N[C@@H](Cc1cn(C=O)c2ccccc12)C(=O)N1CCC[C@H]1C(=O)N[C@@H](Cc1ccccc1)C(=O)N[C@@H](Cc1c[nH]cn1)C(=O)N[C@@H](Cc1ccccc1)C(=O)N[C@@H](Cc1ccccc1)C(N)=O` (Ac-W(For)PFHFF-NH2), for which the 50% inhibitory concentration (IC50) in assay [1] was above 100000 nM.

`CC(=O)N[C@H](Cc1cn(C=O)c2ccccc12)C(=O)N1CCC[C@H]1C(=O)N[C@@H](Cc1ccccc1)C(=O)N[C@@H](Cc1cnc[nH]1)C(=O)N[C@@H](Cc1ccccc1)C(=O)N[C@@H](Cc1ccccc1)C(=O)N[C@H](C(=O)N[C@@H](Cc1cn(C=O)c2ccccc12)C(N)=O)C(C)C` came in with an IC50 in assay [1] above 100000 nM.
